# Measured values reported in ChEMBL document CHEMBL1126810, “Development of selective tight-binding inhibitors of leukotriene A4 hydrolase” (J Med Chem, 1993).
# Columns and labels:
# [1] = molecular target: T1, Leukotriene A-4 hydrolase (Homo sapiens, UniProt P09960); test: Inhibition of amidase activity of LTA4 hydrolase purified from human leukocytes
# T1 sequence (P09960 whole entry): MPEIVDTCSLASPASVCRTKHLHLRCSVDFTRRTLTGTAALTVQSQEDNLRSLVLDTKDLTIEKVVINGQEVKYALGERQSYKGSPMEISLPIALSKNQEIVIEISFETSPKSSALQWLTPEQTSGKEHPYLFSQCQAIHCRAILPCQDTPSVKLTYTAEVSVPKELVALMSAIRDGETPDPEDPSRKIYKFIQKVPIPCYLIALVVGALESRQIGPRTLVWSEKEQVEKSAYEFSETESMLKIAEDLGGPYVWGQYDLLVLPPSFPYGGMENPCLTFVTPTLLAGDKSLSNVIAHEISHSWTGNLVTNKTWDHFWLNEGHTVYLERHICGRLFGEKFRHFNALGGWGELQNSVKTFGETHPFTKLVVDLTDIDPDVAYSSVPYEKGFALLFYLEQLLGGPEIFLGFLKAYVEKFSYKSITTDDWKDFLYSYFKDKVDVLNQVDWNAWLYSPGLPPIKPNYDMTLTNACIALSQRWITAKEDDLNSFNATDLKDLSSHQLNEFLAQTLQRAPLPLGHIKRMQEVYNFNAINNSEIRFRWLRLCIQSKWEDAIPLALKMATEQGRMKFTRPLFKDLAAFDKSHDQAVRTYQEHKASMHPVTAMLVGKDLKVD
# [2] = molecular target: T1, Leukotriene A-4 hydrolase; test: Ability at 1 mM to inhibit amidase activity of LTA4 hydrolase (1.4 ug) purified from human leukocytes; NI=No inhibition
# How it was run: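 Human leukocyte enzyme (1.4 μg) in 0.05 M Tris-HCl, pH 8.0, with 1.5 mM L-alanyl p-nitroanilide as substrate. Inhibitor tested at 1 mM; thiol compounds assayed with 5 mM DTT. p-Nitroaniline release followed spectrophotometrically at 405 nm.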
# [3] = molecular target: T2, Leukotriene A-4 hydrolase (Homo sapiens) (UniProt P09960); test: Kinetic parameter kcat against LTA4 hydrolase purified from human leukocytes
# T2 sequence (whole entry): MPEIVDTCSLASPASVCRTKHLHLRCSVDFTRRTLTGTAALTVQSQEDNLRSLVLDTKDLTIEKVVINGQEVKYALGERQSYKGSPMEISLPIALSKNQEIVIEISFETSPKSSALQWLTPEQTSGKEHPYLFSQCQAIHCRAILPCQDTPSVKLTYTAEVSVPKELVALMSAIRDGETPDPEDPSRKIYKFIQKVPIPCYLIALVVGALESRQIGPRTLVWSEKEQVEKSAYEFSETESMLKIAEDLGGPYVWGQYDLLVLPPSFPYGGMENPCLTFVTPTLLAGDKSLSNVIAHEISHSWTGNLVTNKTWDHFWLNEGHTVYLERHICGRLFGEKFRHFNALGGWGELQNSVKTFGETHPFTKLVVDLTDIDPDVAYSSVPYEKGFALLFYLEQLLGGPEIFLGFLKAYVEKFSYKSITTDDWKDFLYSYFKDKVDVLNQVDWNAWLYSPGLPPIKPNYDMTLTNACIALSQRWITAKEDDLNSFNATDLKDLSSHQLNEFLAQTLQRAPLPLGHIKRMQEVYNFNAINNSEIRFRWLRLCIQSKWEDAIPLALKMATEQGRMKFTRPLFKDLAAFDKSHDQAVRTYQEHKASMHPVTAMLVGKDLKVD
# How it was run: (§1)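 Amino acid amides tested as substrates in 50 mM Tris-Cl, pH 7.6, with 0.1 M NaCl. p-Nitroaniline release read at 410 nm using ε 8850 M⁻¹ cm⁻¹.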
# [4] = Ratio kcat /Km ([…]/M 1/s); design: scale not given here
# [5] = molecular target: Cytosol aminopeptidase (Homo sapiens, UniProt P28838); test: Inhibitory concentration against cytosolic leucine aminopeptidase
# [6] = substrate: NCCCC[C@H](N)C(=O)Nc1ccc([N+](=O)[O-])cc1; test: (§2) Kinetic parameter Vmax against LTA4 hydrolase purified from human leukocytes was determined; how it was run: as §1
# [7] = substrate: C[C@H](N)C(=O)Nc1ccc([N+](=O)[O-])cc1; test: as §2; how it was run: as §1
# [8] = substrate: NC(N)=NCCC[C@H](N)C(=O)Nc1ccc([N+](=O)[O-])cc1; test: as §2; how it was run: as §1
# [9] = substrate: C[C@@H](N)C(=O)Nc1ccc([N+](=O)[O-])cc1; test: as §2; how it was run: as §1
# [10] = substrate: NCCCC[C@H](N)C(=O)Nc1ccc([N+](=O)[O-])cc1; test: (§3) Kinetic parameter (Km) for hydrolysis of LTA4 hydrolase purified from human leukocytes; how it was run: as §1
# [11] = substrate: C[C@H](N)C(=O)Nc1ccc([N+](=O)[O-])cc1; test: as §3; how it was run: as §1
# [12] = substrate: NC(N)=NCCC[C@H](N)C(=O)Nc1ccc([N+](=O)[O-])cc1; test: as §3; how it was run: as §1
# Chain of Cytosol aminopeptidase (P28838 whole entry): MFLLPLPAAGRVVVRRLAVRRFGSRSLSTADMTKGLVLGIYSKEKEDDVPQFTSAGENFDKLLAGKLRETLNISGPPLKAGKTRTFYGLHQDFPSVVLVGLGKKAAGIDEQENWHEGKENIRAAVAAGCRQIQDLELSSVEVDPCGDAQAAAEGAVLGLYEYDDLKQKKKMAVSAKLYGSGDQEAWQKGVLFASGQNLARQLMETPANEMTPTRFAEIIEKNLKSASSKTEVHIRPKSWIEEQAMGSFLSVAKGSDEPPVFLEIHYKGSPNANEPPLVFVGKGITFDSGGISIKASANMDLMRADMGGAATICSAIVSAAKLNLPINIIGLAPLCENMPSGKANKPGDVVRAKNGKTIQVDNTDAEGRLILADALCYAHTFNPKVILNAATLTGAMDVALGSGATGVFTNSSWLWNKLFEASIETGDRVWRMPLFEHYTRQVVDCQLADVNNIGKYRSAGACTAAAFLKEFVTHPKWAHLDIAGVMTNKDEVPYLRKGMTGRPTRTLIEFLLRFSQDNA
molecule,measurement,setting,value
N[C@@H](Cc1ccccc1)[C@H](O)C(=O)NCc1ccccc1,IC50,[1],> 100 µM
N[C@H](Cc1ccccc1)[C@H](O)C(=O)O,IC50,[2],Not Active
N[C@@H](Cc1ccccc1)[C@H](O)C(=O)OCc1ccccc1,IC50,[1],20 µM
COC(=O)[C@H](O)[C@H](N)Cc1ccccc1,IC50,[2],Not Active
CCOC(=O)CC(F)(F)C(=O)c1[nH]cnc1C,IC50,[1],> 1000 µM
CC(C)C[C@H](NC(=O)C(S)C(N)Cc1ccccc1)C(=O)O (stereo not given in full),IC50,[1],> 250 µM
COC(=O)C(S)C(N)Cc1ccccc1 (stereo not given),IC50,[1],250 µM
NC(N)=NCCC[C@H](N)C(=O)Nc1ccc([N+](=O)[O-])cc1,k cat,[3],0.15 s⁻¹
same,Ratio,[4],0.00075
O=C(Nc1ccc([N+](=O)[O-])cc1)[C@@H]1CCCN1,k cat,[3],0.15 s⁻¹
same,Ratio,[4],0.0015
CC(C)C[C@H](/N=C(\S)[C@H](O)[C@@H](N)Cc1ccccc1)C(=O)O,IC50,[1],> 100 µM
COC(=O)C(=O)[C@@H](N)Cc1ccc(OCc2ccccc2)cc1,IC50,[5],50 µM
N[C@@H](Cc1ccc(OCc2ccccc2)cc1)[C@H](O)C(=O)OCc1ccccc1,IC50,[5],80 µM
CC(C)C[C@H](/N=C(\S)[C@@H](O)[C@H](N)Cc1ccccc1)C(=O)O,IC50,[1],> 100 µM
NCCCC[C@H](N)C(=O)Nc1ccc([N+](=O)[O-])cc1,k cat,[3],0.035 s⁻¹
same,Ratio,[4],0.00035
N[C@@H](Cc1ccc(OCc2ccccc2)cc1)C(=O)C(=O)OCc1ccccc1,IC50,[5],> 100 µM
CC(C)C[C@H](/N=C(\S)[C@H](O)[C@H](N)Cc1ccccc1)C(=O)O,IC50,[1],> 100 µM
C[C@H](N)C(=O)Nc1ccc([N+](=O)[O-])cc1,k cat,[3],0.6 s⁻¹
same,Ratio,[4],0.0012
NC(Cc1ccccc1)P(=O)(O)NCC(=O)O (stereo not given),IC50,[1],> 100 µM
N[C@H](CS)Cc1ccc(OCc2ccccc2)cc1,IC50,[5],> 50 µM
COC(=O)[C@@H](O)[C@H](N)Cc1ccccc1,IC50,[2],Not Active
CCCCC/C=C\C\C=C/C=C/C=C/[C@@H]1O[C@H]1CCCC(=O)O,k cat,[3],0.68 s⁻¹
same,Ratio,[4],0.09
CC(C)C[C@H](N)C(=O)Nc1ccc([N+](=O)[O-])cc1,k cat,[3],0.15 s⁻¹
same,Ratio,[4],0.0005
"Leukotriene A-4 hydrolase (Homo sapiens), P09960 (protein) MPEIVDTCSLASPASVCRTKHLHLRCSVDFTRRTLTGTAALTVQSQEDNLRSLVLDTKDLTIEKVVINGQEVKYALGERQSYKGSPMEISLPIALSKNQEIVIEISFETSPKSSALQWLTPEQTSGKEHPYLFSQCQAIHCRAILPCQDTPSVKLTYTAEVSVPKELVALMSAIRDGETPDPEDPSRKIYKFIQKVPIPCYLIALVVGALESRQIGPRTLVWSEKEQVEKSAYEFSETESMLKIAEDLGGPYVWGQYDLLVLPPSFPYGGMENPCLTFVTPTLLAGDKSLSNVIAHEISHSWTGNLVTNKTWDHFWLNEGHTVYLERHICGRLFGEKFRHFNALGGWGELQNSVKTFGETHPFTKLVVDLTDIDPDVAYSSVPYEKGFALLFYLEQLLGGPEIFLGFLKAYVEKFSYKSITTDDWKDFLYSYFKDKVDVLNQVDWNAWLYSPGLPPIKPNYDMTLTNACIALSQRWITAKEDDLNSFNATDLKDLSSHQLNEFLAQTLQRAPLPLGHIKRMQEVYNFNAINNSEIRFRWLRLCIQSKWEDAIPLALKMATEQGRMKFTRPLFKDLAAFDKSHDQAVRTYQEHKASMHPVTAMLVGKDLKVD",Vmax (nM min-1 mg-1),[6],30
same,Vmax (nM min-1 mg-1),[7],530
same,Vmax (nM min-1 mg-1),[8],135
same,Vmax (nM min-1 mg-1),[9],0
same,Km,[10],100 µM
same,Km,[11],500 µM
same,Km,[12],200 µM
